Reference: ChEMBL document CHEMBL1938288, “Discovery, synthesis, and pharmacological evaluation of spiropiperidine hydroxamic acid based derivatives as structurally novel histone deacetylase (HDAC) inhibitors” (J Med Chem, 2011)
Active and inactive are the calls of the source. No cut-off for these calls is given here.

How the values were obtained:
[1] = target: Histone deacetylase 4 (Homo sapiens, UniProt P56524); experiment: Inhibition of HDAC4 using carboxyfluorescein-labeled peptide as substrate after 17 hrs by fluorescence assay
Summary of the method: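 Stopped with HEPES/0.08% SDS. Substrate and product separated electrophoretically, read by green fluorescence. Duplicates. IC50 from 12-point concentration-response curves by nonlinear regression. Run by contract lab.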

[2] = tested on: HCT-116; experiment: Antitumor activity against human HCT116 cells xenografted in CD1 nude mouse assessed as reduced tumor volume 150 mg/kg, po administered for 5 days/week for 17 days; type: functional
Summary of the method: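 Female CD-1 nude mice bearing subcutaneous flank HCT-116 tumours (5 × 10⁶ cells injected). Dosing began at about 100 mm³ tumour volume. Given orally at 35–150 mg/kg in water with 5% DMSO and 9.5% encapsin, 5 days/week for 17 days. Tumour volume tracked against vehicle controls. T/C = mean relative tumour volume treated / control.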

[3] = Cmax in CD1 mouse at 15 mg/kg, po; type: ADME, organism-based; set-up: dose 15 mg/kg, route oral; conditions: in vivo
Summary of the method: (§1)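 Single dose to male CD-1 mice, either iv at 5 mg/kg or oral at 15 mg/kg. Plasma pharmacokinetic parameters were calculated from these dosings.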

[4] = tested on: K562; experiment: Antiproliferative activity against human K562 cells after 72 hrs by CellTiter-Glo luminescent cell viability assay; type: functional, cell-based; conditions: K562, 72 h
Summary of the method: (§2)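 Cells in exponential growth exposed to a range of inhibitor concentrations for 72 h. CellTiter-Glo reagent added, mixed 2 min to lyse cells, luminescence read 10 min later. IC50 derived from the concentration–response. Replicates n ≥ 2, mean shown.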

[5] = tested on: HCT-116; experiment: Cell cycle arrest in human HCT116 cells assessed as accumulation at subG1 phase after 24 hrs by flow cytometry; type: functional, cell-based
Summary of the method: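 HCT-116 cells treated for 24 h at several concentrations. Harvested, fixed in 70% ethanol at -20 °C, RNase treated (1 mg/mL), stained with propidium iodide. DNA content measured by flow cytometry to give phase distribution, including the subG1 population.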

[6] = tested on: Mus musculus; experiment: Increase of histone H4 cetylation in human HCT116 cells xenografted in CD1 mouse at 35 to 150 mg/kg, po administered for 5 days/week for 17 days by immunohistochemistry; type: functional, organism-based; conditions: HCT-116
Summary of the method: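 Xenograft tumours from the oral efficacy study were collected 2 h after the last dose. They were formalin-fixed, paraffin-embedded, unmasked in TEG buffer pH 9, treated 5 min with 3% H2O2, and incubated overnight at 4 °C with anti-acetyl-histone H4. Staining was developed by HRP detection with hematoxylin counterstain. Positive cells and signal intensity were compared with vehicle.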

[7] = tested on: Mus musculus; experiment: Toxicity in human HCT116 cells xenografted CD1 nude mouse assessed as change in body weight at 35 to 150 mg/kg, po administered for 5 days/week for 17 days; type: organism-based, HCT-116; set-up: dose 35-150 mg/kg, route oral; conditions: in vivo
[8] = target: Histone deacetylase 3 (Homo sapiens, UniProt O15379); experiment: Inhibition of HDAC3 using carboxyfluorescein-labeled peptide as substrate after 17 hrs by fluorescence assay
Summary of the method: (§3)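 Purified HDAC isoforms incubated with compound and 1 μM carboxyfluorescein-labelled peptide for 17 h at 25 °C. Reaction stopped with HEPES/0.08% SDS. Substrate and product separated electrophoretically and read by fluorescence. Run in duplicate. IC50 from 12-point curves by nonlinear regression.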

[9] = tested on: A549; experiment: Antiproliferative activity against human A549 cells after 72 hrs by CellTiter-Glo luminescent cell viability assay; type: functional, cell-based; conditions: A549, 72 h; summary of the method: as §2
[10] = AUC (0 to infinity) in CD1 mouse at 5 mg/kg, iv; type: ADME, organism-based; set-up: time infinity, dose 5 mg/kg, route intravenous; conditions: plasma; summary of the method: as §1
[11] = tested on: HCT-116; experiment: Antiproliferative activity against human HCT116 cells after 72 hrs by CellTiter-Glo luminescent cell viability assay; type: functional, cell-based; conditions: HCT-116, 72 h; summary of the method: as §2
[12] = Volume of distribution at steady state in CD1 mouse at 5 mg/kg, iv and 15 mg/kg, po; type: ADME, organism-based; conditions: in vivo, read-out: Vdss; summary of the method: as §1
[13] = target: T1, Histone deacetylase 8 (Homo sapiens, UniProt Q9BY41); experiment: Inhibition of HDAC8 using carboxyfluorescein-labeled peptide as substrate after 17 hrs by fluorescence assay; summary of the method: as §3
T1 sequence (Q9BY41 whole entry): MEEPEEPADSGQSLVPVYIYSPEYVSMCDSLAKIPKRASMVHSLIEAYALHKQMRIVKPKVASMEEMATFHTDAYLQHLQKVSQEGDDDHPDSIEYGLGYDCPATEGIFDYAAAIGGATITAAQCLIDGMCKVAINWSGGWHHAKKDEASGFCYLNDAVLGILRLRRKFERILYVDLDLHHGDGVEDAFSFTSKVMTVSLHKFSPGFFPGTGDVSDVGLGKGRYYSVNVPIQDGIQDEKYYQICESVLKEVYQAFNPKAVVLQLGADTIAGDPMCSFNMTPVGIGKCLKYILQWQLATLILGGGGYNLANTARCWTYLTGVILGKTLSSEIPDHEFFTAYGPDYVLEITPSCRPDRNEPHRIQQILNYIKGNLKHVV

[14] = target: Histone deacetylase; experiment: Inhibition of human HDAC in HeLa cell nuclear extracts using KI-104 Fluor de Lys as substrate by fluorescence assay; type: protein assay
Summary of the method: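 HDAC activity from partially purified HeLa nuclear extracts, using a fluorogenic acetylated histone peptide (Fluor de Lys) as substrate. Replicates n ≥ 2, mean values reported.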

Histone deacetylase 4, sequence (P56524 whole entry): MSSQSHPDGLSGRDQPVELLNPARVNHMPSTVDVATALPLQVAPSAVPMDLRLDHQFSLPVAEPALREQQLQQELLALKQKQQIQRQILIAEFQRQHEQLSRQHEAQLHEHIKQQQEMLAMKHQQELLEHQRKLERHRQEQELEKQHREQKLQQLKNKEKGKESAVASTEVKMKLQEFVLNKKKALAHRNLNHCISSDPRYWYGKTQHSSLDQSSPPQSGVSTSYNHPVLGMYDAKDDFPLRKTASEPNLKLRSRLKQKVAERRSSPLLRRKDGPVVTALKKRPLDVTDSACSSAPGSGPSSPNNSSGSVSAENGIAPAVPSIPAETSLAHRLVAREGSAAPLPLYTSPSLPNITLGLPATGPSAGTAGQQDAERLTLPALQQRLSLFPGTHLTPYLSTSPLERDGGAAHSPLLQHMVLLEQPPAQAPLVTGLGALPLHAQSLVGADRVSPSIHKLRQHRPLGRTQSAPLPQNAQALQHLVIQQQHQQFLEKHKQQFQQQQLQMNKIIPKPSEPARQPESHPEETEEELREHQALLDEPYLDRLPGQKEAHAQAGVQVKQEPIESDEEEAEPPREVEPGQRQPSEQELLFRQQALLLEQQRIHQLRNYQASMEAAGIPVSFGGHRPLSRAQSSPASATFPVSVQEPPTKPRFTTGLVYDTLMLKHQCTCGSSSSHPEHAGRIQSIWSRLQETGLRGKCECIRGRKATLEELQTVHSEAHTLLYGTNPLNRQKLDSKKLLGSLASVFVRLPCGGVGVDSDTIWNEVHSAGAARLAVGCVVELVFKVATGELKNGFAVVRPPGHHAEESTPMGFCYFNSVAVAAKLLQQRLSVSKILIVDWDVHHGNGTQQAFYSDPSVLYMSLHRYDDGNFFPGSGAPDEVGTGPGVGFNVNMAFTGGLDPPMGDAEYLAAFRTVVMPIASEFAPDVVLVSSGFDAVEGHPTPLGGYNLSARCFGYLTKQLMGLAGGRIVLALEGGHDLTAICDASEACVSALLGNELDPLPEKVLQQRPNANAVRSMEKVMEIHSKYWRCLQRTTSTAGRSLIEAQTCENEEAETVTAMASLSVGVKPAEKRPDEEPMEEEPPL
Histone deacetylase 3, sequence (O15379 whole entry, canonical isoform): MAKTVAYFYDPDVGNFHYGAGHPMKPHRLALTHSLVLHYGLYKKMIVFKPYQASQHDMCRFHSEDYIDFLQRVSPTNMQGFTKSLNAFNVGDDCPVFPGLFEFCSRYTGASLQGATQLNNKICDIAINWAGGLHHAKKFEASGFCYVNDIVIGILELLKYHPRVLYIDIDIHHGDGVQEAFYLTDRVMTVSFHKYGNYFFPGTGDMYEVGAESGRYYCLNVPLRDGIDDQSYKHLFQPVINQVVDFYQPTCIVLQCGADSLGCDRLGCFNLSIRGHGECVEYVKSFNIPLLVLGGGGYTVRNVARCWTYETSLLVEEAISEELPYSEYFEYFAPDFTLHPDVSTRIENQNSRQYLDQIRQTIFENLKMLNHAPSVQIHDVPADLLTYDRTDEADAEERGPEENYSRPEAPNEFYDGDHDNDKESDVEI

IC50 [1]: 127 nM
Cmax [3]: 823 nM
IC50 [4]: 399 nM
IC50 [8]: 9.4 nM
IC50 [9]: 773 nM
AUC(0-inf) [10]: 847 ng·h/mL
IC50 [11]: 477 nM
Vd [12]: 8.9 L/kg
IC50 [13]: 1760 nM
IC50 [14]: 121 nM
Structure (SMILES): O=C(/C=C/c1ccc2c(c1)C(=O)CC1(CCN(Cc3ccccc3)CC1)O2)NO
T/C [2]: 0.3
Activity [5]: Dose-dependent effect
Activity [6]: Active
Activity [7]: Non-toxic
